Results of several laboratories.
Lines come from different studies, so protocols differ.
Method: competition with immobilised ligand
RPS6KA6 N-terminal kinase domain: Ribosomal protein S6 kinase alpha-6, N-terminal kinase domain (RPS6KA6, Homo sapiens, UniProt Q9UK32)
RPS6KA6 C-terminal kinase domain: Ribosomal protein S6 kinase alpha-6, C-terminal kinase domain (RPS6KA6, Homo sapiens, UniProt Q9UK32)

| Structure (SMILES) | target | test | setting | remaining binding [%] |
| --- | --- | --- | --- | --- |
| Nc1ncc2c(n1)-c1c([nH]c3ccc(C#CC4CC4)cc13)CCCC2 | RPS6KA6 N-terminal kinase domain | binding | 1 µM | 78 |
| O=C(c1ccc(Nc2nccc(-c3cc4ccccc4s3)n2)cc1)N1CCC(N2CCCC2)CC1 | RPS6KA6 N-terminal kinase domain | binding | 1 µM | 98 |
| CN(c1nccc(-c2cnn3ncccc23)n1)C1CC1 | RPS6KA6 C-terminal kinase domain | binding | 1 µM | 100 |
| O=C(Nc1c[nH]nc1C(=O)NC1CCNCC1)c1cc(F)cc(F)c1 | RPS6KA6 C-terminal kinase domain | binding | 1 µM | 100 |
| FC(F)(F)Oc1cccc(-c2cnc3ccc(-c4ccncc4)nn23)c1 | RPS6KA6 N-terminal kinase domain | binding | 5 µM | 64 |
| O=C(c1ccc(Nc2ncc(Cl)c(-c3cc4ccccc4s3)n2)cc1)N1CCC(N2CCCC2)CC1 | RPS6KA6 C-terminal kinase domain | binding | 1 µM | 89 |
| CNC(=O)[C@@H]1CC[C@@H](n2c(-c3ccc4cnccc4c3)nc3ccc(C(=O)NCc4cccc(C(N)=O)c4)cc32)C1 | RPS6KA6 C-terminal kinase domain | binding | 1 µM | 97 |
| CCN1CCN(Cc2ccc(C(=O)Nc3ccc(C)c(Oc4ccc5c(c4)CC(=O)N5)c3)cc2C(F)(F)F)CC1 | RPS6KA6 C-terminal kinase domain | binding | 1 µM | 89 |
| Cn1nc(C(F)(F)F)cc1-c1cnc(N2CCc3cc(S(=O)(=O)Nc4c(F)cc(Cl)cc4F)cc(N4CCCC4=O)c32)nc1 | RPS6KA6 N-terminal kinase domain | cell-free assay | 1 µM | 85 |
| c1cncc(-c2cccc(Nc3nccc(NC4CCCCC4)n3)c2)c1 | RPS6KA6 N-terminal kinase domain | binding | 10 µM | 50 |
| CN(C)C(=O)Cn1cc(-c2nc(C3(c4ccc(-c5cnc(N)nc5)cc4)CC3)no2)cn1 | RPS6KA6 N-terminal kinase domain | cell-free assay | 1 µM | 83 |
| COc1cnc(Nc2cccc(S(N)(=O)=O)c2)nc1N1CCN(c2ccccc2)C(=O)C1 | RPS6KA6 C-terminal kinase domain | binding | 1 µM | 92 |
| Cc1cnc(Nc2ccc(C(=O)N3CCC(N4CCCC4)CC3)cc2)nc1-c1cc2ccccc2s1 | RPS6KA6 N-terminal kinase domain | binding | 1 µM | 30 |
| O=C1NC(c2ccccn2)Sc2ccccc21 (stereo not shown) | RPS6KA6 N-terminal kinase domain | cell-free assay | 1 µM | 96 |
| N[C@@H]1CCN(c2nccc(-c3cnn4ncccc34)n2)C1 | RPS6KA6 N-terminal kinase domain | binding | 1 µM | 100 |
| O=C(NS(=O)(=O)c1ccc(NCC2CCOCC2)c([N+](=O)[O-])c1)c1ccc(N2CCN(Cc3ccc(C(F)(F)F)cc3-c3ccc(Cl)cc3)CC2)cc1Oc1cnc2[nH]ccc2c1 | RPS6KA6 C-terminal kinase domain | cell-free assay | 1 µM | 100 |

| Structure (SMILES) | target | test | setting | remaining binding [%] |
| --- | --- | --- | --- | --- |
| CC1CCCN1c1nccc(-c2cnn3ncccc23)n1 (stereo not shown) | RPS6KA6 C-terminal kinase domain | binding | 1 µM | 100 |
| O=C(c1ccc(Nc2ncc(Cl)c(-c3ccc(Cl)s3)n2)cc1)N1CCC(N2CCCC2)CC1 | RPS6KA6 C-terminal kinase domain | binding | 1 µM | 83 |
| O=C(O)c1cc(-c2ccc(C3CCNCC3)cc2)c2ccc(-c3ccc(C(F)(F)F)cc3)cc2c1 | RPS6KA6 N-terminal kinase domain | cell-free assay | 1 µM | 100 |
| Cc1cnn2ncc(-c3ccnc(N(C)C)n3)c2c1 | RPS6KA6 C-terminal kinase domain | binding | 1 µM | 100 |
| O=C(NCC1CCOCC1)c1n[nH]cc1NC(=O)c1c(F)cccc1F | RPS6KA6 N-terminal kinase domain | binding | 1 µM | 41 |
| COc1cnc(Nc2cccc(S(N)(=O)=O)c2)nc1N1CCN(c2ccccc2)CC1 | RPS6KA6 N-terminal kinase domain | binding | 1 µM | 73 |
| NS(=O)(=O)c1cc(NC(=O)C2(c3ccccc3Cl)CC2)ccc1Oc1cccc(Cl)c1 | RPS6KA6 N-terminal kinase domain | cell-free assay | 1 µM | 100 |
| O=C(NCCCN1CCOCC1)c1ccc(Nc2ncc(Cl)c(-c3ccc(Cl)s3)n2)cc1 | RPS6KA6 N-terminal kinase domain | binding | 1 µM | 72 |
| COc1ccnn2ncc(-c3ccnc(N(C)C)n3)c12 | RPS6KA6 C-terminal kinase domain | binding | 1 µM | 100 |
| COc1ncc2cc3ccccc3nc2c1C#N | RPS6KA6 C-terminal kinase domain | cell-free assay | 5 µM | 73 |
| CN(C)c1nccc(-c2cnc3ncccn23)n1 | RPS6KA6 C-terminal kinase domain | binding | 1 µM | 90 |
| C[C@@H]1CN(c2cc(-c3nn(C)c4ccc(OC5(C)CC5)cc34)ncn2)C[C@H](C)O1 | RPS6KA6 C-terminal kinase domain | cell-free assay | 1 µM | 79 |
| O=C(NCCCN1CCOCC1)c1ccc(Nc2nccc(-c3cc4ccccc4s3)n2)cc1 | RPS6KA6 C-terminal kinase domain | binding | 1 µM | 35 |
| CCS(=O)(=O)c1cc2cc(C[C@@](O)(CC(C)(C)c3ccc(F)cc3C(N)=O)C(F)(F)F)[nH]c2cn1 | RPS6KA6 N-terminal kinase domain | cell-free assay | 1 µM | 100 |
| CN(C)c1nccc(-c2cnn3ncccc23)n1 | RPS6KA6 C-terminal kinase domain | binding | 1 µM | 100 |
